Assay results: ChEMBL document CHEMBL4382237, “Design, Synthesis, and Biological Evaluation of 2-Nitroimidazopyrazin-one/-es with Antitubercular and Antiparasitic Activity” (J Med Chem, 2018)
Converted amounts (≈) assume the structure as drawn.

What was measured:
Giardia intestinalis = test: Antiparasitic activity against Giardia lamblia WB trophozoites after 24 to 48 hrs by CellTiter-Glo luminescent cell viability assay; conditions: Giardia duodenalis
[1] = tested on: Mycobacterium tuberculosis; test: Antibacterial activity against Mycobacterium tuberculosis H37Rv after 5 days under normoxic condition by resazurin dye-based fluorescence assay; format: functional, organism-based; conditions: for IC50: Mycobacterium tuberculosis, H37Rv, 120 h
In short: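 H37Rv grown in 7H9/ADC/glycerol/Tyloxapol to mid-exponential phase, diluted to OD600 0.001 (~2 x 10^4 CFU/mL) in 7H9S with serially diluted compound. Incubated 5 days at 37 °C, then resazurin and Tween-80 added. Fluorescence (ex 530/em 590 nm) read after 24 h, normalised to no-drug and no-bacteria wells.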

[2] = tested on: Mycobacterium tuberculosis; test: Antibacterial activity against non-replicating Mycobacterium tuberculosis H37Rv after 5 days under hypoxic condition by resazurin dye-based fluorescence assay; format: functional; conditions: 120 h
In short: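 Same H37Rv inoculum (OD600 0.001, ~2 x 10^4 CFU/mL) in 7H9S with serially diluted compound. Plates held 5 days at 0.1% oxygen, then resazurin plus Tween-80 added.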

[3] = tested on: Trypanosoma brucei brucei; test: Antiparasitic activity against bloodstream form of Trypanosoma brucei brucei strain 427 assessed as inhibition of parasitic growth at 40 uM after 48 hrs by resazurin dye-based assay relative to control; format: functional; conditions: strain 427, 48 h, read-out: GI
Staphylococcus aureus = test: Antibacterial activity against methicillin-resistant Staphylococcus aureus ATCC […] by broth microdilution assay; format: functional
Escherichia coli = test: Antibacterial activity against Escherichia coli ATCC 25922 by broth microdilution assay; format: functional
In short: (§1)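 Broth microdilution run essentially per an earlier report. MIC taken as the lowest concentration with no visible growth. Replicates typically agreed within one 2-fold dilution. The median MIC is reported, with a range where the median fell between two tested concentrations.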

Klebsiella pneumoniae = test: Antibacterial activity against Klebsiella pneumoniae 700603 by broth microdilution assay; format: functional; in short: as §1
Acinetobacter baumannii = test: Antibacterial activity against Acinetobacter baumannii ATCC 19606 by broth microdilution assay; format: functional; conditions: ATCC 19606 = CIP 70.34 = JCM 6841; in short: as §1
Pseudomonas aeruginosa = test: Antibacterial activity against Pseudomonas aeruginosa ATCC 27853 by broth microdilution assay; format: functional; in short: as §1
Candida albicans = test: Antifungal activity against Candida albicans ATCC 90028 by broth microdilution assay; format: functional; in short: as §1
Cryptococcus neoformans = test: Antifungal activity against Cryptococcus neoformans H99 ATCC […] broth microdilution assay; format: functional; conditions: var. grubii H99 ATCC 208821; in short: as §1
HEK293 = test: Cytotoxicity against HEK293 cells after 24 hrs by resazurin dye-based fluorescence assay; format: cell-based; conditions: human, hek293, 24 h
In short: (§2)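 HEK293 (3000/well) and HepG2 (5000/well) were grown 24 h in DMEM with 10% FBS at 37 °C, 5% CO2. Cells were then exposed 24 h to a dilution series up to 100 µM (0.5% DMSO). 5 µM resazurin was added for 2 h, read at ex 560/em 590. 1% Triton X-100 served as lysis control. CC50 was derived from the curves.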

HepG2 = test: Cytotoxicity against human HepG2 cells after 24 hrs by resazurin dye-based fluorescence assay; format: cell-based; conditions: hepg2, 24 h; in short: as §2
Entamoeba histolytica = test: Antiparasitic activity against Entamoeba histolytica HM-1:IMSS trophozoites after 24 to 48 hrs by CellTiter-Glo luminescent cell viability assay; format: functional, organism-based
In short: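 Axenic trophozoites were kept in TYI-S-33 with penicillin (100 U/mL) and streptomycin (100 µg/mL) and harvested in log phase. 5000 parasites per well were exposed to a final 8-point two-fold series of 0.39–50 µM, from 10 mM DMSO stocks. Plates were incubated 24–48 h at 37 °C under anaerobic conditions. ATP luminescence viability was read in triplicate. Percent inhibition is given at the highest concentration tested.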

Clostridioides difficile = test: Antibacterial activity against Clostridium difficile 630 ATCC BAA-1382 by broth microdilution assay; format: functional; in short: as §1
[4] = tested on: Mycobacterium tuberculosis; test: Antibacterial activity against Mycobacterium tuberculosis H37Rv assessed as inhibition of bacterial growth at 32 ug/ml after 5 days under normoxic condition by resazurin dye-based fluorescence assay relative to control; format: functional; conditions: 120 h, read-out: GI
[5] = tested on: Trypanosoma brucei brucei; test: Antiparasitic activity against bloodstream form of Trypanosoma brucei brucei strain 427 after 48 hrs by resazurin dye-based assay; format: functional, organism-based; conditions: strain 427, 48 h
physchem [6] = conditions: water
physchem [7] = conditions: PBS, pH 7.4
[8] = Metabolic stability in human liver microsomes assessed as parent compound remaining at 3 uM after 2 hrs by LC-MS/MS analysis
[9] = Metabolic stability in CD-1 mouse liver microsomes assessed as parent compound remaining at 3 uM after 2 hrs by LC-MS/MS analysis
[10] = Metabolic stability in human plasma assessed as parent compound remaining at 3 uM after 2 hrs by LC-MS/MS analysis
[11] = Metabolic stability in CD-1 mouse plasma assessed as parent compound remaining at 3 uM after 2 hrs by LC-MS/MS analysis
[12] = Protein binding in human plasma at 5 uM after 30 mins by LC-MS/MS analysis based ultrafiltration method; conditions: 0.5 h
[13] = Apparent permeability across apical to basolateral side in human Caco2 cells assessed as mean drug recovery at 2 uM after 2 hrs by lucifer yellow dye-based LC-MS/MS analysis; conditions: caco-2, 2 h

Compound | IC50 (Giardia intestinalis) | IC50 (Giardia intestinalis; read-out: pIC50 (converted)) | MIC [1] | MIC [2] | MIC (Staphylococcus aureus) | MIC (Escherichia coli) | MIC (Klebsiella pneumoniae) | MIC (Acinetobacter baumannii) | MIC (Pseudomonas aeruginosa) | MIC (Candida albicans) | MIC (Cryptococcus neoformans) | CC50 (HEK293) | CC50 (HepG2) | IC50 (Entamoeba histolytica; read-out: IC50) | inhibition of growth at 32 µg/mL [4] | IC50 ([5]; read-out: IC50) | IC50 ([5]; read-out: pIC50 (converted)) | also measured
CC(c1ccc(F)cc1)n1ccn2cc([N+](=O)[O-])nc2c1=O (stereo not given) | 2.1 µM | 2 µM | 0.5 µg/mL (≈ 1.65 µM) | 4 to 6.3 µg/mL (≈ 13.2 to 20.8 µM) | > 32 µg/mL | > 32 µg/mL | > 32 µg/mL | > 32 µg/mL | > 32 µg/mL | > 32 µg/mL | > 32 µg/mL | > 100 µM | > 100 µM | – | – | – | – | inhibition of growth at 40 µM [3]: 94%
O=C(NCc1ccc(OC(F)(F)F)cc1)c1ncc([N+](=O)[O-])[nH]1 | 0.2 to 0.5 µM | – | >32 µg/mL | > 32 µg/mL | – | – | – | – | – | – | – | – | – | 2.2 to 4.5 µM | 60 to 75% | – | – | MIC (Clostridioides difficile): 4 to 16 µg/mL (≈ 12.1 to 48.5 µM)
O=c1c2nc([N+](=O)[O-])cn2ccn1Cc1ccccn1 | 14 µM | 15.8 µM | >32 µg/mL | > 32 µg/mL | > 32 µg/mL | > 32 µg/mL | > 32 µg/mL | > 32 µg/mL | > 32 µg/mL | > 32 µg/mL | > 32 µg/mL | > 100 µM | > 100 µM | – | – | 9.7 µM | 10 µM | solubility kinetic at 24 h, 200 µM (physchem [6]): 176 µM (≈ 47.7 µg/mL); solubility kinetic at 24 h, 200 µM (physchem [7]): 184 µM (≈ 49.9 µg/mL)
Cc1cn2cc([N+](=O)[O-])nc2c(=O)n1Cc1ccc(OC(F)(F)F)cc1 | 5.8 µM | 6.31 µM | >32 µg/mL | > 32 µg/mL | – | – | – | – | – | – | – | – | – | > 50 µM | – | 0.41 µM | 3.98 µM | IC50 (Entamoeba histolytica; read-out: pIC50 (converted)): > 50.1 µM; Stability [8]: > 99%; Stability [9]: > 99%; Stability [10]: 92%; Stability [11]: 99%; PPB [12]: 98%
O=C(NO)c1nc([N+](=O)[O-])cn1Cc1ccc(OC(F)(F)F)cc1 | 2.7 to 7.5 µM | – | >32 µg/mL | > 32 µg/mL | – | – | – | – | – | – | – | – | – | 10 to 45 µM | 60 to 75% | – | – | MIC (Clostridioides difficile): 16 to 64 µg/mL (≈ 46.2 to 185 µM)
O=c1c2nc([N+](=O)[O-])cn2ccn1CCc1ccc(OC(F)(F)F)cc1 | 1.6 µM | 1.58 µM | – | > 32 µg/mL | > 32 µg/mL | > 32 µg/mL | > 32 µg/mL | > 32 µg/mL | > 32 µg/mL | > 32 µg/mL | > 32 µg/mL | > 100 µM | > 100 µM | – | 70% | – | – | IC50 [1]: 8 µM; inhibition of growth at 40 µM [3]: 44%
Cc1cn2cc([N+](=O)[O-])nc2c(OCc2ccc(OC(F)(F)F)cc2)n1 | 7.4 µM | 7.94 µM | >32 µg/mL | > 32 µg/mL | – | – | – | – | – | – | – | – | – | 9.5 µM | – | > 40 µM | > 39.8 µM | IC50 (Entamoeba histolytica; read-out: pIC50 (converted)): 10 µM; Stability [8]: 69%; Stability [9]: 7.9%; Stability [10]: 94%; Stability [11]: > 99%; PPB [12]: > 99%
O=c1[nH]c(-c2ccccc2)cn2cc([N+](=O)[O-])nc12 | 10 µM | 10 µM | >32 µg/mL | > 32 µg/mL | – | – | – | – | – | – | – | – | – | > 25 µM | – | 0.22 µM | 0.2 µM | IC50 (Entamoeba histolytica; read-out: pIC50 (converted)): > 25.1 µM; solubility kinetic at 24 h, 200 µM (physchem [6]): 27 µM (≈ 6.92 µg/mL); solubility kinetic at 24 h, 200 µM (physchem [7]): 17 µM (≈ 4.36 µg/mL)
Cc1ccc(Cn2ccn3cc([N+](=O)[O-])nc3c2=O)cc1 | 3.4 µM | 3.16 µM | – | – | > 32 µg/mL | > 32 µg/mL | > 32 µg/mL | > 32 µg/mL | > 32 µg/mL | > 32 µg/mL | > 32 µg/mL | – | – | > 50 µM | – | – | – | MIC (Clostridioides difficile): > 64 µg/mL; Stability [8]: 97%; Stability [9]: 96%; Stability [10]: > 99%; Stability [11]: > 99%
Cc1ccc(CCn2ccn3cc([N+](=O)[O-])nc3c2=O)cc1 | 3.2 µM | 3.16 µM | – | > 32 µg/mL | > 32 µg/mL | > 32 µg/mL | > 32 µg/mL | > 32 µg/mL | > 32 µg/mL | > 32 µg/mL | > 32 µg/mL | > 100 µM | > 100 µM | – | 78% | > 40 µM | > 39.8 µM | IC50 [1]: 4 µM
O=c1[nH]ccn2cc([N+](=O)[O-])nc12 | > 25 µM | > 25.1 µM | >32 µg/mL | > 32 µg/mL | > 32 µg/mL | > 32 µg/mL | > 32 µg/mL | > 32 µg/mL | > 32 µg/mL | > 32 µg/mL | > 32 µg/mL | > 100 µM | > 100 µM | – | – | – | – | inhibition of growth at 40 µM [3]: 97%
CC(C)NCC(O)COc1cccc2ccccc12 (stereo not given) [PROPRANOLOL] | – | – | – | – | – | – | – | – | – | – | – | – | – | – | – | – | – | Drug recovery [13]: 70%
